m5-HT2A agonist – mouse Htr2a agonists via beta-arrestin recruitment, primary screen, cell-based, luminescence. activation, % at 7.6 µM. CHO-K1 mHTR2A beta-arrestin complementation; percent of 30 µM serotonin response. 360,000 tested, 0.66% active. 5-hydroxytryptamine receptor 2A (Mus musculus), P35363;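 active means activation above a run cutoff, the mean activation of all tested compounds plus 3 SD, cut at about 14% in these data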;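 further: 0% = plate median of compound wells and 100% = 30 µM serotonin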
APJ ag – agonists of human apelin receptor APJ, primary screen, CHO-K1 cells, PathHunter beta-arrestin, luminescence; 0% DMSO wells, 100% apelin; 330,000 tested, 0.11% active; activation, % at 20 µM;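 active means activation more than six SD over the plate average, tested at 20 µM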;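 further: 0% = DMSO alone and 100% = apelin-13 at 10 nM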
Target sequence (P35414 whole entry, looked up): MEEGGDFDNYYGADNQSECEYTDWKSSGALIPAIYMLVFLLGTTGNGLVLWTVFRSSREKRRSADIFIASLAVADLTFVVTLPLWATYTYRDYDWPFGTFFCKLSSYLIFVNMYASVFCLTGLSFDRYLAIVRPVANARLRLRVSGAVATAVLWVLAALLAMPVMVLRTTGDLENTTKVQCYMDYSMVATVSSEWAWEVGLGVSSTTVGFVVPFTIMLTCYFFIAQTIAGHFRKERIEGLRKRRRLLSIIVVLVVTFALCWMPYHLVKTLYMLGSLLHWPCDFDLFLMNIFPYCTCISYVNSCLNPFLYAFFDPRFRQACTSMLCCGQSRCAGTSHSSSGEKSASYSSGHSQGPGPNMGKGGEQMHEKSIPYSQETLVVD
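Material: engineered CHO-K1 APJ arrestin reporter cells; amount: 1000 CHO-K1 reporter cells seeded per well; incubation: compound stimulation 90 min at 25 °C, detection 60 min; signal: luminescent beta-gal fragment complementation, chemiluminescent substrate; read-out basis: APJ agonist activity; controls: DMSO-only wells as negative, 10 nM Apelin-13 as positive control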
CCR6 antag – CCR6 receptor antagonists, primary screen, cell-based, CHO-K1, luminescence, beta-arrestin, uHTS; AID 493098, 2011; 340,000 tested, 0.49% active; inhibition, % at 20 µM; CHO-K1 CCR6 PathHunter beta-arrestin, CCL20-stimulated; C-C chemokine receptor type 6 (Homo sapiens), P51684;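 active means compounds whose inhibition of the agonist-driven luminescence signal at 20 µM reaches about 50%, limit read from the data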;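 further: cells stimulated with CCL20 at 14 nM final; plate controls were DMSO with CCL20 for no effect and DMSO without agonist for full effect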
APJ antag – antagonists of human apelin receptor APJ, primary screen, CHO-K1 cells, beta-arrestin complementation, luminescence; 330,000 tested, 0.32% active; AID 2521, 2010; P35414; inhibition, % at 20 µM;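 active means inhibition above about 40% at 20 µM, limit read from the data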;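 further: cells challenged with 10 nM apelin-13 agonist together with compound; plate controls were apelin-13 plus DMSO wells for no effect and DMSO wells lacking apelin-13 for full effect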
CXCR6 inh – CXCR6 receptor inhibitors, primary screen, cell-based, beta-arrestin, luminescence, CHO-K1 PathHunter, 1536-well; C-X-C chemokine receptor type 6 (Homo sapiens), O00574; inhibition, % at 20 µM; 360,000 tested, 0.36% active; in the data active means inhibition above about 34%, passing the limit was not always enough;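 further: antagonist mode with CXCL16 agonist at 10 nM final; 0% = 10 nM CXCL16 with DMSO and 100% = unstimulated wells without agonist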
EBI2 block – EBI2 receptor antagonists, beta-arrestin recruitment, primary screen, cell-based, luminescence, 7a,25-OHC stimulation, uHTS. 7a,25-OHC stimulated. 360,000 tested, 0.81% active. G-protein coupled receptor 183 (Homo sapiens), P32249. inhibition, % at 5 µM; in the data active means inhibition above about 38%;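 further: enzyme fragment complementation signal reports receptor beta-arrestin coupling in cells; 0% = agonist plus DMSO wells and 100% = wells without agonist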
* marks the source's active call; other numbers are inactive results; / = not tested or not shown. Only some compounds are listed: those with a hit (about 2.1% of all), similar ones and a draw of the others.

SMILES | m5-HT2A agonist | APJ ag | CCR6 antag | APJ antag | CXCR6 inh | EBI2 block
CCOc1ccc(S(=O)(=O)N(C)c2ccc(OCC(=O)NCC3CCCCC3)cc2)cc1 | -6 | -1 | 15 | 13 | 4 | 36
CCOc1cc(CNCc2ccncc2)cc(Br)c1OCc1ccc(F)cc1 | -3 | 2 | 8 | 9 | -1 | 59*
O=c1ccc(N=Nc2ccccc2)ccc1O | 10 | / | 66* | / | 29 | -5
Cc1ccc(C)c(C(=O)CCC(=O)N2CCN(c3cccc(C(F)(F)F)c3)CC2)c1 | -3 | -3 | 15 | 1 | 2 | -4
COc1ccc(NC(=O)Cc2ccccc2)cn1 | -1 | 0 | 6 | 0 | -7 | -2
COc1ccc(C(=O)/C=C/C(=O)N(CC(=O)NC2CCCCC2)Cc2ccccc2)c(O)c1 | -5 | / | 97* | / | 71* | 16
CC1=NOC(=O)/C1=C\c1ccc(-c2ccc(Cl)cc2Cl)o1 | -1 | 35* | 32 | -28 | 29 | -26
O=C(Cn1nnc(-c2ccccc2)n1)N1CCN(c2ccc(F)cc2)CC1 | -2 | -4 | -13 | 0 | 7 | -5
O=C(Nc1ccc(N2CCOCC2)cc1)NC1CCCCC1 | 15* | 1 | 10 | 26 | -8 | -1
Cc1cc(C(=O)NCC(=O)OCC(=O)NCC2CCCO2)ccc1[N+](=O)[O-] (stereo not given) | 9 | -5 | 11 | 4 | 7 | -10
COc1ccc(C(=O)/C=C/C(=O)N(CC(=O)NC2CCCCC2)Cc2ccccc2OC)c(O)c1 | 1 | / | 84* | / | 64* | 29
O=C(NC(=S)N(CCCCO)C1CCCCC1)c1sc2ccccc2c1Cl | 3 | -5 | 67* | 31 | 18 | 4
COc1cc(/C=C2/C(=O)NN(c3ccc(Cl)cc3)C2=O)ccc1OC(=O)c1ccco1 | -1 | -4 | 72* | 16 | 50* | 3
CCCN1CCN(C(=O)c2cc3c(s2)-c2ccccc2OC3)CC1 | 2 | -2 | 10 | 10 | -2 | 88*
CC(=O)OCCNc1cc(SCc2ccco2)c2nonc2c1[N+](=O)[O-] | -6 | / | 75* | / | 50* | -28
CN(C)c1ccc(/C=N/NC(=O)CCC(=O)NCc2ccccc2)cc1 | -2 | 1 | -4 | -17 | 6 | -5
Cc1ccc(CN2C(=O)CCC2(C)c2nnnn2-c2c(C)cccc2C)cc1 (stereo not given) | -3 | / | / | / | 1 | 12
C/C(=N\NC(=O)c1c[nH]c2ccccc12)c1ccccn1 | -5 | 5 | 0 | -40 | -4 | 7
O=C(Nc1ccccc1)C1=C(c2ccccc2)S(=O)(=O)CCS1(=O)=O | -7 | / | 51* | / | 38 | 31
O=C(Nc1cccc(C(F)(F)F)c1)c1cc(S(=O)(=O)N2CCCCC2)ccc1N1CCOCC1 | -3 | 4 | 5 | 5 | 10 | 8
Cc1cccc(Nc2nc(-c3sc(C)nc3C)cs2)c1 | -1 | -1 | -10 | -3 | 6 | 57*
CC(=O)Nc1ccc(NCC(=O)c2ccccc2)cc1 | -3 | 0 | 28 | 11 | 51* | -15
Cc1ccc(S(=O)(=O)Nc2cccc3ncccc23)s1 | -5 | -18 | 96* | 91* | 63* | 73*
Cc1ccc(Nc2c([N+](=O)[O-])c(=O)n(C)c3ccccc23)cc1 | 2 | -3 | 15 | 15 | 0 | 2
CC(=O)c1c(N)[nH]c(-c2ccccc2)nc1=S | -6 | -9 | 57* | 24 | 16 | 0
SMILES | m5-HT2A agonist | APJ ag | CCR6 antag | APJ antag | CXCR6 inh | EBI2 block
CC1(C(=O)NS(=O)(=O)c2ccccc2Cl)CCN1C(=O)CC1CCCCC1 (stereo not given) | -3 | / | / | / | -5 | -8
CCOc1ccc(N2C(=O)CC(N(CCc3ccccc3)C(=O)/C=C/C(=O)O)C2=O)cc1 (stereo not given) | 6 | -1 | 10 | 1 | 3 | 0
COc1ccccc1C(=O)C1CCCN(C(=O)c2ccc(Cl)cc2)C1 (stereo not given) | 2 | / | / | / | 1 | 2
CC[n+]1c(/C=C/c2ccc(N(C)C)cc2)ccc2ccccc21 | -2 | / | 55* | / | 39 | 8
CCC(=O)NC(Nc1sc2c(c1C(=O)OC)CCC2)C(Cl)(Cl)Cl (stereo not given) | -4 | -2 | 2 | -1 | -4 | 24
CCOC(=O)C1CCCN(C(=O)CCc2nnc(-c3ccc(C(C)=O)s3)o2)C1 (stereo not given) | 1 | -2 | 5 | -17 | 7 | 1
COCC(=O)N(Cc1cc2cc(OC)ccc2[nH]c1=O)c1ccccc1OC | -2 | -1 | -4 | 26 | 7 | -9
COc1cc(/C=C2\COC/C(=C\c3cc(OC)c(OC)c(OC)c3)C2=O)cc(OC)c1OC | 10 | / | 55* | / | 39* | 45*
O=C(Nc1ccc(S(=O)(=O)N2CCCCC2)cc1)c1ccncc1 | -1 | 9 | 58* | 0 | -8 | -7
O=C(NNc1nc2ccccc2s1)Nc1ccccc1 | 0 | -2 | 5 | 16 | 6 | 1
O=C1C=CC(=O)N1c1cccc(-c2ccccc2)c1 | -4 | 2 | 76* | -2 | 72* | 7
CCOc1cc(/C=N/NC(N)=S)cc(Br)c1OCc1ccccc1C | 11 | -7 | 16 | 3 | 5 | 47*
C=CC(=O)N1C/C(=C/c2ccccc2)C(=O)/C(=C\c2ccccc2)C1 | 4 | / | 64* | / | 38* | 39
COC(=O)CCC(=O)NC1CC(C)(C)Cc2c1cnn2-c1ccc(F)cc1 (stereo not given) | -2 | -2 | -6 | -7 | -4 | -11
COc1ccccc1Oc1ccc2c(c1)C(=O)N(c1cccc3ncccc13)C2=O | -3 | / | 12 | / | -1 | 11
S=c1[nH]nc(Cc2ccccc2)n1Cc1ccco1 | 15* | -2 | 2 | 1 | 6 | -1
COc1ccc(C2NC(c3ccc(OC)cc3)C(c3ccccc3)C(=O)C2c2ccccc2)cc1 (stereo not given) | -7 | 2 | 3 | -8 | 2 | 13
c1ccc(CN2CCN(c3ncnc4nc[nH]c34)CC2)cc1 | 24* | -2 | -9 | 6 | -2 | -3
C=C(C)c1cccc(C(C)(C)NC(=O)Nc2ncccn2)c1 | -5 | 6 | 13 | -2 | 5 | -2

Screening data deposited in PubChem BioAssay by several laboratories.
